Measurements taken from ChEMBL document CHEMBL1811815, “Synthesis of new pyrazole derivatives and their anticancer evaluation” (2010).

What was measured:
ACHN = assay: Anticancer activity against human ACHN cells assessed as cell growth at 10^-5 M after 48 hrs by sulforhodamine B assay relative to control
DU-145 [1] = assay: Anticancer activity against human DU145 cells assessed as cell growth at 10^-5 M after 48 hrs by sulforhodamine B assay relative to control; conditions: DU-145, 48 h
MDA-MB-435 = assay: Anticancer activity against human MDA-MB-435 cells assessed as cell growth at 10^-5 M after 48 hrs by sulforhodamine B assay relative to control; conditions: MDA-MB-435, 48 h
UACC-62 = assay: Anticancer activity against human UACC62 cells assessed as cell growth at 10^-5 M after 48 hrs by sulforhodamine B assay relative to control; conditions: UACC-62, 48 h
CAKI-1 = assay: Anticancer activity against human Caki1 cells assessed as cell growth at 10^-5 M after 48 hrs by sulforhodamine B assay relative to control; conditions: CAKI-1, 48 h
RXF 393 = assay: Growth inhibition of human RXF393 cells after 48 hrs by sulforhodamine B assay; type: functional; conditions: RXF 393, 48 h
Method in brief: (§1)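 NCI five-dose assay using 10-fold serial dilutions from 10^-8 to 10^-4 M, compound in DMSO. Cells exposed 48 h at 37 °C, 5% CO2, 100% humidity. Protein measured by sulforhodamine B staining at 515 nm, with time-zero, control and treated readings. GI50 is the concentration where [(Ti−Tz)/(C−Tz)]×100 = 50. It is reported as greater or less than the range bounds when not reached.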

NCI-H23 = assay: Growth inhibition of human NCI-H23 cells after 48 hrs by sulforhodamine B assay; type: functional; conditions: NCI-H23, 48 h
Method in brief: as §1

786-0 = assay: Growth inhibition of human 786-0 cells after 48 hrs by sulforhodamine B assay; type: functional; conditions: 786-0, 48 h
Method in brief: as §1

HCT-116 [2] = assay: Anticancer activity against human HCT116 cells assessed as cell growth at 10^-5 M after 48 hrs by sulforhodamine B assay relative to control; conditions: HCT-116, 48 h
UO-31 = assay: Growth inhibition of human UO31 cells after 48 hrs by sulforhodamine B assay; type: functional; conditions: UO-31, 48 h
Method in brief: as §1

SNB-75 = assay: Growth inhibition of human SNB75 cells after 48 hrs by sulforhodamine B assay; type: functional; conditions: SNB-75, 48 h
Method in brief: as §1

OVCAR-3 = assay: Growth inhibition of human OVCAR3 cells after 48 hrs by sulforhodamine B assay; type: functional; conditions: OVCAR-3, 48 h
Method in brief: as §1

NCI-H322M = assay: Growth inhibition of human NCI-H322M cells after 48 hrs by sulforhodamine B assay; type: functional
Method in brief: as §1

SR = assay: Growth inhibition of human SR cells after 48 hrs by sulforhodamine B assay; type: functional
Method in brief: as §1

SF-539 = assay: Growth inhibition of human SF539 cells after 48 hrs by sulforhodamine B assay; type: functional; conditions: SF-539, 48 h
Method in brief: as §1

HCT-116 [3] = assay: Growth inhibition of human HCT116 cells after 48 hrs by sulforhodamine B assay; type: functional; conditions: HCT-116, 48 h
Method in brief: as §1

TK-10 = assay: Anticancer activity against human TK10 cells assessed as cell growth at 10^-5 M after 48 hrs by sulforhodamine B assay relative to control; conditions: TK-10, 48 h
LOX IMVI = assay: Growth inhibition of human LOXIMVI cells after 48 hrs by sulforhodamine B assay; type: functional
Method in brief: as §1

SF-295 = assay: Growth inhibition of human SF295 cells after 48 hrs by sulforhodamine B assay; type: functional; conditions: SF-295, 48 h
Method in brief: as §1

OVCAR-8 = assay: Growth inhibition of human OVCAR8 cells after 48 hrs by sulforhodamine B assay; type: functional; conditions: OVCAR-8, 48 h
Method in brief: as §1

OVCAR-4 = assay: Growth inhibition of human OVCAR4 cells after 48 hrs by sulforhodamine B assay; type: functional; conditions: OVCAR-4, 48 h
Method in brief: as §1

SK-OV-3 = assay: Growth inhibition of human SKOV3 cells after 48 hrs by sulforhodamine B assay; type: functional; conditions: SK-OV-3, 48 h
Method in brief: as §1

MDA-MB-231 = assay: Growth inhibition of human MDA-MB-231 cells after 48 hrs by sulforhodamine B assay; type: functional; conditions: MDA-MB-231, 48 h
Method in brief: as §1

A549 = assay: Growth inhibition of human A549 cells after 48 hrs by sulforhodamine B assay; type: functional; conditions: A549, 48 h
Method in brief: as §1

NCI/ADR-RES = assay: Growth inhibition of human NCI/ADR-RES cells after 48 hrs by sulforhodamine B assay; type: functional
Method in brief: as §1

DU-145 [4] = assay: Growth inhibition of human DU145 cells after 48 hrs by sulforhodamine B assay; type: functional; conditions: DU-145, 48 h
Method in brief: as §1

[5] = Growth inhibition of human Hs 578T cells after 48 hrs by sulforhodamine B assay; type: functional
Method in brief: as §1

NCI-H522 = assay: Anticancer activity against human NCI-H522 cells assessed as cell growth at 10^-5 M after 48 hrs by sulforhodamine B assay relative to control; conditions: NCI-H522, 48 h
Malme-3M = assay: Growth inhibition of human MALME-3M cells after 48 hrs by sulforhodamine B assay; type: functional
Method in brief: as §1

MOLT-4 = assay: Anticancer activity against human MOLT4 cells assessed as cell growth at 10^-5 M after 48 hrs by sulforhodamine B assay relative to control; conditions: MOLT-4, 48 h
HOP-92 = assay: Anticancer activity against human HOP92 cells assessed as cell growth at 10^-5 M after 48 hrs by sulforhodamine B assay relative to control; conditions: HOP-92, 48 h
[6] = read-out: pLC50 (the source's name) (converted)

Structure (SMILES): Cc1cs/c(=N\C(=O)c2cnn(C)c2)n1-c1ccc(Cl)cc1
- growth, % of control at 10 µM (ACHN): -11.8%
- growth, % of control at 10 µM (DU-145 [1]): 0.3%

Structure (SMILES): Cc1cc(NC(=S)NC(=O)c2ccccc2)n(-c2ccccc2)n1
- growth, % of control at 10 µM (MDA-MB-435): 22.6%

Structure (SMILES): Cn1cc(C(=O)NC(=S)Nc2ccc(Cl)cc2Cl)cn1
- growth, % of control at 10 µM (UACC-62): 79.7%

Structure (SMILES): Cn1cc(C(=O)NC(=S)Nc2c(Cl)cccc2Cl)cn1
- growth, % of control at 10 µM (CAKI-1): 69.7%

Structure (SMILES): O=C(NC(=S)Nc1cc(-c2ccc(Br)cc2)n[nH]1)c1ccccc1
- GI50 (RXF 393): 3.16 µM
- CC50 (RXF 393; [6]): 47.9 µM
- TGI (RXF 393; read-out: pTGI (converted)): 15.1 µM
- GI50 (NCI-H23): 9.33 µM
- CC50 (NCI-H23; read-out: pLC50 (converted)): > 100 µM
- TGI (NCI-H23; read-out: pTGI (converted)): 50.1 µM
- GI50 (786-0): 3.24 µM
- CC50 (786-0; [6]): 47.9 µM
- TGI (786-0; read-out: pTGI (converted)): 11.7 µM
- growth, % of control at 10 µM (HCT-116 [2]): 1%
- GI50 (UO-31): 4.07 µM
- CC50 (UO-31; [6]): 85.1 µM
- TGI (UO-31; read-out: pTGI (converted)): 21.4 µM
- GI50 (SNB-75): 6.17 µM
- CC50 (SNB-75; [6]): 89.1 µM
- TGI (SNB-75; read-out: pTGI (converted)): 26.9 µM
- GI50 (OVCAR-3): 5.01 µM
- CC50 (OVCAR-3; [6]): 70.8 µM
- TGI (OVCAR-3; read-out: pTGI (converted)): 20.4 µM
- GI50 (NCI-H322M): 4.47 µM
- CC50 (NCI-H322M; [6]): > 100 µM
- TGI (NCI-H322M; read-out: pTGI (converted)): 44.7 µM
- GI50 (SR): 11.7 µM
- CC50 (SR; [6]): > 100 µM
- TGI (SR; read-out: pTGI (converted)): 40.7 µM
- GI50 (SF-539): 3.39 µM
- CC50 (SF-539; [6]): > 100 µM
- TGI (SF-539; read-out: pTGI): > 100 µM
- GI50 (HCT-116 [3]): 1.78 µM
- CC50 (HCT-116 [3]; [6]): 24.5 µM
- TGI (HCT-116 [3]; read-out: pTGI (converted)): 4.79 µM
- growth, % of control at 10 µM (TK-10): -19.9%
- GI50 (LOX IMVI): 5.5 µM
- CC50 (LOX IMVI; [6]): > 100 µM
- TGI (LOX IMVI; read-out: pTGI): > 100 µM
- GI50 (SF-295): 9.77 µM
- CC50 (SF-295; [6]): > 100 µM
- TGI (SF-295; read-out: pTGI (converted)): 36.3 µM
- GI50 (OVCAR-8): 4.68 µM
- CC50 (OVCAR-8; [6]): 69.2 µM
- TGI (OVCAR-8; read-out: pTGI (converted)): 20.9 µM
- GI50 (OVCAR-4): 4.27 µM
- CC50 (OVCAR-4; [6]): > 100 µM
- TGI (OVCAR-4; read-out: pTGI (converted)): 24 µM
- GI50 (SK-OV-3): 7.24 µM
- CC50 (SK-OV-3; [6]): 52.5 µM
- TGI (SK-OV-3; read-out: pTGI (converted)): 21.9 µM
- GI50 (MDA-MB-231): 3.8 µM
- CC50 (MDA-MB-231; [6]): > 100 µM
- TGI (MDA-MB-231; read-out: pTGI (converted)): 22.4 µM
- GI50 (A549): 2.34 µM
- CC50 (A549; [6]): 79.4 µM
- TGI (A549; read-out: pTGI (converted)): 14.1 µM
- GI50 (NCI/ADR-RES): 4.9 µM
- CC50 (NCI/ADR-RES; [6]): > 100 µM
- TGI (NCI/ADR-RES; read-out: pTGI (converted)): 63.1 µM
- GI50 (DU-145 [4]): 9.33 µM
- CC50 (DU-145 [4]; [6]): > 100 µM
- TGI (DU-145 [4]; read-out: pTGI): > 100 µM
- GI50 [5]: 2.75 µM
- CC50 [5, 6]: > 100 µM
- TGI ([5]; read-out: pTGI (converted)): 33.9 µM
- growth, % of control at 10 µM (NCI-H522): 8.9%
- GI50 (Malme-3M): 6.61 µM
- CC50 (Malme-3M; [6]): > 100 µM
- TGI (Malme-3M; read-out: pTGI (converted)): 91.2 µM

Structure (SMILES): Cc1cccc(C)c1NC(=S)NC(=O)c1cnn(C)c1
- growth, % of control at 10 µM (MOLT-4): 40.5%

Structure (SMILES): Cc1ccc(NC(=S)NC(=O)c2cnn(C)c2)cc1
- growth, % of control at 10 µM (NCI-H522): 62.5%

Structure (SMILES): Cn1cc(C(=O)NC(=S)Nc2ccc(Cl)cc2)cn1
- growth, % of control at 10 µM (NCI-H522): 47.2%

Structure (SMILES): COc1ccc(NC(=S)NC(=O)c2cnn(C)c2)cc1
- growth, % of control at 10 µM (HOP-92): 68.7%

Structure (SMILES): Cc1cs/c(=N\C(=O)c2cnn(C)c2)n1-c1ccccc1
- growth, % of control at 10 µM (ACHN): -15.7%
- growth, % of control at 10 µM (DU-145 [1]): 1.6%
